Test results published in ChEMBL document CHEMBL4732262, “Identification of two novel thiophene analogues as inducers of autophagy mediated cell death in breast cancer cells” (Bioorg Med Chem, 2021).
pIC50: −log10 of the molar value. Activity calls are given as the source filed them. No cut-off for these calls is given here.

How the values were obtained:
[1] = test system: MCF7; assay: Cytotoxicity against human MCF7 cells assessed as reduction in cell viability after 24 hrs by MTT assay; assay type: functional, cell-based; settings: MCF7, 24 h
In short: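 Cells seeded ~5 × 10^3 per well in 96-well plates, exposed to 0–40 µM for 24 h. MTT added at 0.5 mg/ml for 3 h, formazan dissolved in DMSO, absorbance read at 540 nm. IC50 taken from plotted curves. Duplicate wells, two independent repeats. MCF7 grown in DMEM, MDA-MB-231 in RPMI, both with 10% FBS at 37 °C and 5% CO2.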

[2] = test system: MCF7; assay: Induction of apoptosis in human MCF7 cells assessed as late apoptotic cells at 2.5 uM after 24 hrs by annexin V-FITC/Propidium iodide staining based flow cytometric analysis (reference value: 0.2%); assay type: functional
[3] = test system: MDA-MB-231; assay: Induction of apoptosis in human MDA-MB-231 cells assessed as early apoptotic cells at 2.5 uM after 24 hrs by annexin V-FITC/Propidium iodide staining based flow cytometric analysis (reference value: 1.54%); assay type: functional
[4] = test system: MDA-MB-231; assay: Induction of apoptosis in human MDA-MB-231 cells assessed as morphological changes at 2.5 uM after up to 24 hrs by phase contrast microscopic method; assay type: functional, cell-based; settings: time hrs <=24
In short: (§1)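 ~5 × 10^4 cells in 6-well plates, either DMSO control or 2.5 µM. Morphology imaged at 0, 6, 12 and 24 h.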

[5] = test system: MDA-MB-231; assay: Induction of apoptosis in human MDA-MB-231 cells assessed as reduction in number of cells at 2.5 uM by phase contrast microscopic method; assay type: functional, cell-based; settings: time 6-24 hrs, TDE = time-dependent effect; in short: as §1
[6] = test system: MDA-MB-231; assay: Induction of apoptosis in human MDA-MB-231 cells assessed as reduction in size of cells at 2.5 uM by phase contrast microscopic method; assay type: functional, cell-based; settings: time 6-24 hrs, TDE = time-dependent effect; in short: as §1
[7] = test system: MCF7; assay: Induction of apoptosis in human MCF7cells assessed as reduction in number of cells at 2.5 uM by phase contrast microscopic method; assay type: functional, cell-based; settings: time 6-24 hrs, TDE = time-dependent effect; in short: as §1
[8] = test system: MCF7; assay: Induction of apoptotic in human MCF7 cells assessed as increase in Bim protein expression at 2.5 uM after 24 hrs by Western blot analysis; assay type: functional, cell-based
In short: (§2)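 MCF7 or MDA-MB-231 cells given 2.5 µM or DMSO for 24 h, then lysed in RIPA buffer. Immunoblots probed overnight at 4 °C, followed by infrared-labelled secondary antibody for 1 h at 37 °C. Bands imaged and quantified densitometrically, with GAPDH as loading control. Representative of two independent experiments.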

[9] = test system: MCF7; assay: Induction of autophagy in human MCF7 cells assessed as increase in LC3-2 to LC3-1 protein ratio at 2.5 uM after 24 hrs by Western blot analysis; assay type: functional, cell-based
In short: (§3)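 MCF7 cells (~5 × 10^6) left untreated (DMSO control) or exposed to 2.5 µM compound for 24 h. Lysed in RIPA buffer, probed overnight at 4 °C, then given infrared-tagged secondary antibodies for 1 h at 37 °C and imaged by infrared scanning. LC3-II/I ratio and p62 taken by densitometry with GAPDH as loading control. Two independent experiments.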

[10] = test system: MCF7; assay: Induction of autophagy in human MCF7 cells assessed as increase in p62 degradation at 2.5 uM after 24 hrs by Western blot analysis; assay type: functional, cell-based; in short: as §3
[11] = test system: MCF7; assay: Induction of autophagy in human MCF7 cells assessed as increase in CHOP mRNA expression at 2.5 uM after 24 hrs by RT-PCR analysis; assay type: functional, cell-based
[12] = test system: MCF7; assay: Induction of autophagy in human MCF7 cells assessed as increase in BAD mRNA expression at 2.5 uM after 24 hrs by RT-PCR analysis; assay type: functional, cell-based
In short: (§4)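 MCF7 cells given 2.5 µM or DMSO for 24 h. Total RNA extracted with TRIzol and reverse-transcribed, then SYBR Green qPCR across 34 autophagy-regulatory genes (95 °C 10 min; 40 cycles of 95 °C 15 s and 60 °C 1 min). Relative expression by 2^-ΔΔCt against housekeeping genes and DMSO control, shown as log2. Two independent experiments.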

[13] = test system: MCF7; assay: Induction of autophagy in human MCF7 cells assessed as increase in GABARAPL1 mRNA expression at 2.5 uM after 24 hrs by RT-PCR analysis; assay type: functional, cell-based; in short: as §4
[14] = test system: MCF7; assay: Induction of autophagy in human MCF7 cells assessed as increase in UVRAG mRNA expression at 2.5 uM after 24 hrs by RT-PCR analysis; assay type: functional, cell-based
In short: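 Total RNA was taken with TRIzol from MCF7 cells treated 24 h with 2.5 µM compound or DMSO, then reverse transcribed. SYBR Green qPCR ran 40 cycles of 95 °C 15 s / 60 °C 1 min. Relative expression was calculated by 2^-ΔΔCt against DMSO-treated cells, normalized to housekeeping genes (GAPDH, B2M and others). Samples run in duplicate, two independent experiments, values averaged.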

[15] = test system: MCF7; assay: Induction of autophagy in human MCF7 cells assessed as increase in GADD34 protein expression at 2.5 uM after 24 hrs by Western blot analysis; assay type: functional, cell-based; in short: as §2
[16] = test system: MCF7; assay: Induction of autophagy in human MCF7 cells assessed as increase in p62 degradation at 2.5 uM after 24 hrs in presence of chloroquine by Western blot analysis; assay type: functional, cell-based
In short: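 MCF7 cells were given 2.5 µM compound alone or combined with 50 µM chloroquine, with DMSO control, for 24 h. Lysates were immunoblotted for p62 and LC3, with GAPDH as loading control. Band intensities were quantified by infrared imaging. At least two independent experiments.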

[17] = test system: MCF7; assay: Induction of autophagy in human MCF7 cells expressing mCherry-tagged p62 assessed as reduction in p62 expression at 2.5 uM after 24 hrs by live-cell confocal microscopic analysis; assay type: functional, cell-based
In short: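 MCF7 cells were co-transfected with GFP-LC3 and mCherry-p62 constructs. 24 h later they were exposed to 2.5 µM compound, 50 µM chloroquine or DMSO for a further 24 h. Nuclei were stained with Hoechst 33342 and cells imaged by live-cell confocal microscopy. Two independent experiments.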

[18] = test system: MDA-MB-231; assay: Cytotoxicity against human MDA-MB-231 cells assessed as reduction in cell viability at 25 to 100 uM after 24 hrs in presence of chloroquine by MTT assay; assay type: functional, cell-based; settings: dose 25-100 µM
In short: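 ~0.5 × 10^5 cells per well in six-well plates given 2.5 µM test agent together with chloroquine at 25, 50 or 100 µM, 24 h at 37 °C in humidified CO2. Viability read by MTT. Duplicate assays from two independent experiments, shown with SD.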

[19] = test system: MCF7; assay: Induction of autophagy in human MCF7 cells assessed as LC3-2 to LC3-1 protein ratio at 1.25 uM after 24 hrs by Western blot analysis (reference value: 0.22 to 0.8); assay type: functional
[20] = test system: MCF7; assay: Induction of autophagy in human MCF7 cells assessed as LC3-2 to LC3-1 protein ratio at 2.5 uM after 24 hrs by Western blot analysis (reference value: 0.22 to 0.8); assay type: functional
[21] = test system: MCF7 (Homo sapiens); assay: Induction of apoptosis in human MCF7 cells assessed as increase in cell death at 2.5 uM after 24 hrs by EtBr/AO staining based fluorescence microscopic method
[22] = test system: MCF7 (Homo sapiens); assay: Induction of apoptosis in human MCF7 cells assessed as increase in cell death at 2.5 uM after 24 hrs by EtBr/AO staining based fluorescence microscopic method relative to tanshinone-2A

Compound | pIC50 [1] | Activity [2] [%] | Activity [3] [%] | Activity [4] | Activity [5] | Activity [6] | Activity [7] | Activity [8] | Activity [9] | Activity [10] | Activity [11] | Activity [12] | Activity [13] | Activity [14] | Activity [15] | Activity [16] | Activity [17] | Activity [18] | Ratio [19] | Ratio [20] | other results
O=C1C(=O)c2ccsc2-c2ccccc21 | 5.71 | 19.1 | 11.9 | Active | Tde | Tde | Tde | Active | Active | Active | Active | Active | Active | Active | Active | inactive | Active | inactive | 10.2 | 16.3 | Activity [21]: Active; fold change (FC) [22]: 2
O=C1C(=O)c2sccc2-c2ccccc21 | 5.73 | 23.5 | 24.7 | Active | Tde | Tde | Tde | Active | Active | Active | Active | Active | Active | Active | Active | inactive | Active | inactive | 0.53 | 7.14 | Activity [21]: Active; fold change (FC) [22]: 2
